Data set [1] deals with MOLT-4. The data set can be described thus: Growth inhibition of human MOLT4 cells assessed as cell growth inhibition at 10 uM incubated for 48 hrs by sulforhodamine B assay. It is filed as functional. To be noted: MOLT-4, 48 h, read-out: GI. (In general: In SRB staining, fixed cells bind dye roughly in proportion to their protein.)
The target of data set [2] is Histone deacetylase 11 (Homo sapiens, UniProt Q96DB2). The data set can be described thus: Inhibition of HDAC11 (unknown origin) using Fluor de Lys substrate by fluorescence assay relative to control. A digest of the protocol:
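Recombinant HDAC isoform assays run by a contract lab. Compounds in DMSO, 10-dose IC50 mode, 3-fold serial dilution from 50 μM. Duplicate runs; IC50 from curve fitting.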

In data set [3] the test system is HOP-92. The data set can be described thus: Growth inhibition of human HOP92 cells assessed as cell growth inhibition at 10 uM incubated for 48 hrs by sulforhodamine B assay. It is filed as functional. The conditions noted are these: HOP-92, 48 h, read-out: GI.
Data set [4] relates to U-251. Kind of data set: Growth inhibition of human U251 cells assessed as cell growth inhibition at 10 uM incubated for 48 hrs by sulforhodamine B assay. The conditions noted are these: U-251, 48 h, read-out: GI. Type of data set: functional.
For data set [5], the system named is NCI-H23. Kind of data set: Growth inhibition of human NCI-H23 cells assessed as cell growth inhibition at 10 uM incubated for 48 hrs by sulforhodamine B assay. To be noted: NCI-H23, 48 h, read-out: GI. Type of data set: functional.
A short description of data set [6]: AUC (0 to infinity) in Sprague-Dawley rat at 1 mg/kg, iv by LC-MS/MS analysis. It is filed as ADME, organism-based. On the set-up: dose 1 mg/kg, route intravenous, time infinity. The conditions noted are these: in vivo. A digest of the protocol: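 Male SD rats, 199-214 g, three per route. Single iv dose of 1 mg/kg or oral dose of 10 mg/kg. About 200 μL blood drawn from the jugular vein into heparinized tubes at set times, then spun to plasma. 30 μL plasma precipitated with CH3CN containing verapamil and glibenclamide as internal standards. Plasma drug level measured by LC-MS/MS.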

Sequence of Histone deacetylase 11 (Q96DB2 whole entry, canonical isoform): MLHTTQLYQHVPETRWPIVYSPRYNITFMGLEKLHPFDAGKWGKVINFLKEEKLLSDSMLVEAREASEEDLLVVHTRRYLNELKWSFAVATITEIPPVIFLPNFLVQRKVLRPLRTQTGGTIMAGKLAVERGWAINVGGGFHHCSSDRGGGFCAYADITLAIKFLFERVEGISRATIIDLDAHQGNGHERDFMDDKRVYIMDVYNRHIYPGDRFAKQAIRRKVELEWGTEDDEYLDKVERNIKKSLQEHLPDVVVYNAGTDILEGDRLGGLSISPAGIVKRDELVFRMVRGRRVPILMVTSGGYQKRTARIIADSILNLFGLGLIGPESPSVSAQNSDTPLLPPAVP

In the case of `Nc1cc(F)ccc1NC(=O)c1ccc(CNC(=O)/C=C2\NC(=O)c3ccccc32)cc1`, the inhibition of growth at 10 µM was 63% in data set [1], 58.6% in data set [3], 35.9% in data set [4] and 26.5% in data set [5]. Also, the IC50 (commonly the point on the concentration scale where inhibition reaches its midpoint) in data set [2] came out at 632 nM. Besides, the total exposure AUC(0-inf) (as a rule, the area under the concentration-time curve extrapolated to infinity) in data set [6] was 784 ng·h/mL.

These data come from ChEMBL document CHEMBL4387704, “Design, synthesis and biological evaluation of novel isoindolinone derivatives as potent histone deacetylase inhibitors” (Eur J Med Chem, 2019).
